Data: ChEMBL document CHEMBL1152423, “Development of N-[11C]methylamino 4-hydroxy-2(1H)-quinolone derivatives as PET radioligands for the glycine-binding site of NMDA receptors” (Bioorg Med Chem, 2009)
Blank lines part the entries; values can stand above or below the compound they belong to.

Key:
[1] = Ratio of drug level in cerebellum to blood of ddY mouse at 7.4 MBq, iv after 30 mins; format: ADME, organism-based
Summary of the method: (§1)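 ddY mice (35–45 g) received about 7.4 MBq of [11C]radioligand in 0.2 ml into the tail vein and were decapitated at 1 or 30 min. Blood, cerebrum and cerebellum were gamma-counted with decay correction and expressed as % injected dose/g; tissue/blood ratios were derived. n=3 or 5.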

[2] = Ratio of drug level in cerebellum to blood of ddY mouse at 7.4 MBq, iv after 1 min; format: ADME, organism-based; summary of the method: as §1
[3] = Biodistribution in ddY mouse cerebrum assessed per gram of tissue at 7.4 MBq, iv after 1 min by gamma counting; format: ADME, organism-based; conditions: in vivo; summary of the method: as §1
[4] = Biodistribution in ddY mouse cerebrum assessed per gram of tissue at 7.4 MBq, iv after 30 mins by gamma counting; format: ADME, organism-based; conditions: in vivo, 0.5 h; summary of the method: as §1
[5] = test system: Cerebellum; test: Biodistribution in ddY mouse cerebellum assessed per gram of tissue at 7.4 MBq, iv after 1 min by gamma counting; format: ADME, organism-based; conditions: in vivo; summary of the method: as §1
[6] = Ratio of drug level in cerebrum to blood of ddY mouse at 7.4 MBq, iv after 30 mins; format: ADME, organism-based; summary of the method: as §1
[7] = test system: Blood; test: Biodistribution in ddY mouse blood assessed per gram of tissue at 7.4 MBq, iv after 1 min by gamma counting; format: ADME, organism-based; conditions: in vivo; summary of the method: as §1
[8] = Ratio of drug level in cerebrum to blood of ddY mouse at 7.4 MBq, iv after 1 min; format: ADME, organism-based; summary of the method: as §1
[9] = test system: Blood; test: Biodistribution in ddY mouse blood assessed per gram of tissue at 7.4 MBq, iv after 30 mins by gamma counting; format: ADME, organism-based; conditions: in vivo, 0.5 h; summary of the method: as §1
[10] = test system: Cerebellum; test: Biodistribution in ddY mouse cerebellum assessed per gram of tissue at 7.4 MBq, iv after 30 mins by gamma counting; format: ADME, organism-based; conditions: in vivo, 0.5 h; summary of the method: as §1
[11] = target: Glutamate NMDA receptor; test: Displacement of [3H]MDL-105519 from glycine binding site of NMDA receptor in rat cortical membrane by liquid scintillation counting; format: cell membranes
Summary of the method: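 Washed rat cortical membranes in 50 mM Tris–HCl (pH 8.0) were incubated 45 min at 4 °C with [3H]MDL-105,519 (2 nM) plus buffer or displacer. Nonspecific binding was defined with excess unlabeled glycine. Samples were filtered on GF/B, washed three times with ice-cold buffer, and counted by liquid scintillation. Ki came from three determinations, each in triplicate.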

[12] = target: Glutamate NMDA receptor; test: Binding affinity to glycine binding site of NMDA receptor in rat brain; format: tissue-based
[13] = Plasma protein binding in rat at 0.67 to 0.89 […] after 30 mins by ultrafiltration; format: ADME, cell-free; conditions: read-out: PPB (converted)
Summary of the method: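 Rat serum was diluted 10-fold in 66 mM phosphate buffer (pH 7.4) containing [11C]radioligand (0.67–0.89 MBq) and incubated 30 min at 30 °C. It was then ultrafiltered by centrifugation at 2000 rpm for 15 min. Radioactivity in whole plasma and in filtrate was counted to give % bound (mean, n=3).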

[14] = n-Octanol-sodium phosphate buffer partition coefficient, log D at pH 7.4 after 15 mins by shake-flask method; format: physicochemical
Summary of the method: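 Compound (1–2 mg) was shaken 15 min at ambient temperature in n-octanol and 10 mM phosphate buffer (pH 7.4). The mixture was centrifuged at 2500 rpm for 5 min, and both layers were analysed by HPLC (n=3).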

SMILES: [11CH3]Nc1ccc(Cc2cccc(-c3c(O)c4ccc(Cl)cc4[nH]c3=O)c2)cc1
Kp at 0.5 h [1]: 0.058
Kp at 1 min [2]: 0.037
Drug uptake [3]: 0.4 %ID
Drug uptake [4]: 0.17 %ID/g
Drug uptake [5]: 0.48 %ID
Kp at 0.5 h [6]: 0.043
Drug uptake [7]: 13.08 %ID
Kp at 1 min [8]: 0.031
Drug uptake [9]: 3.93 %ID/g
Drug uptake [10]: 0.23 %ID/g

SMILES: CCc1cc(Cl)cc2[nH]c(=O)c(-c3cccc(N(C)C)c3)c(O)c12
Ki [11]: 34.3 nM

SMILES: CCc1cc(Cl)cc2[nH]c(=O)c(-c3cccc(OC)c3)c(O)c12
Ki [12]: 7.2 nM
fraction unbound at 0.5 h [13]: 0.06

SMILES: COc1cccc(-c2c(O)c3c(N(C)C)cc(Cl)cc3[nH]c2=O)c1
Ki [11]: 566 nM

The next lines start with the values.

Ki [11]: 119 nM
SMILES: COc1cccc(-c2c(O)c3c(N)cc(Cl)cc3[nH]c2=O)c1

Ki [11]: 23.6 nM
SMILES: COc1ccc(Nc2cccc(-c3c(O)c4ccc(Cl)cc4[nH]c3=O)c2)cc1

Ki [12]: 167 nM
SMILES: COc1cccc(-c2c(O)nc3cc(Cl)ccc3c2O)c1

logD at 0.25 h [14]: 3.47
Ki [11]: 5.12 nM
fraction unbound at 0.5 h [13]: 0.06
SMILES: COc1ccc(Cc2cccc(-c3c(O)c4ccc(Cl)cc4[nH]c3=O)c2)cc1
